The text below walks through data of ChEMBL document CHEMBL1123564, “C-terminal deletions in agonistic and antagonistic analogues of vasopressin that improve their specificities for antidiuretic (V2) and vasopressor (V1) receptors” (J Med Chem, 1987).

For assay [1], the species on record is Rattus norvegicus. Put plainly: Compound was tested for antidiuretic activity in rats under ethanol anesthesia. The assay is classed as functional, Urine. In a few lines:
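Rats under ethanol anesthesia were given antidiuretic agonist assays against the USP posterior pituitary reference standard. Activity is expressed in units/mg.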

The species named for assay [2] is Rattus norvegicus. Nature of the assay: Antivasopressor activity in phenoxybenzamine treated rats under urethane anesthesia was determined; Agonistic activity was observed. The format is functional.

For the molecule `N=C(N)NCCC[C@H](NC(=O)[C@@H]1CCCN1C(=O)[C@@H]1CSSC[C@H](N)C(=O)N[C@@H](Cc2ccc(O)cc2)C(=O)N[C@@H](Cc2ccccc2)C(=O)N[C@@H](CCC(N)=O)C(=O)N[C@@H](CC(N)=O)C(=O)N1)C(=O)NCC(N)=O` [VASOPRESSIN], the Antidiuretic activity in the assay filed under Rattus norvegicus [1] worked out at 330 U/mg. Further, the vasopressor activity in the assay filed under Rattus norvegicus [2] was 382 units/mg.
